Reference: ChEMBL document CHEMBL3044977, “Synthesis and fungicidal activity of enantiomerically pure (R)- and (S)-silicon-containing azole fungicides” (Bioorg Med Chem, 2004)

Tests used:
[1] = test system: Pyricularia oryzae; test: Antifungal activity against Magnaporthe oryzae infected compound pre-treated rice seedlings through submerged application assessed as concentration required to prevent rice blast disease development measured per 10 acres after 7 days under greenhouse condition; format: functional
[2] = test system: Pyricularia oryzae; test: Fungicidal activity against Magnaporthe oryzae assessed as inhibition of mycelial growth after 24 to 48 hr by agar dilution method; format: functional, organism-based
Method in brief: (§1)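 Agar dilution on potato dextrose agar. Test compounds were serially diluted in DMSO containing 10% Tween 20, and 0.1 mL of each dilution went into a petri dish with 10 mL of agar medium, which was then solidified. IC50 was taken as the concentration giving 50% inhibition.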

[3] = test system: Rhizoctonia solani; test: Fungicidal activity against Rhizoctonia solani assessed as inhibition of mycelial growth after 24 to 48 hr by agar dilution method; format: functional, organism-based; method in brief: as §1
[4] = test system: Rhizoctonia solani; test: Antifungal activity against Rhizoctonia solani infected compound pre-treated rice seedlings through submerged application assessed as concentration required to prevent rice sheath blight disease development measured per 10 acres after 7 days under greenhouse condition; format: functional

Structure (SMILES)	Activity [1] [g]	IC50 [2] [ppm]	IC50 [3] [ppm]	Activity [4] [g]
C[Si](C)(C)CC(O)(Cn1cncn1)c1ccc(F)cc1 (racemic) [SIMECONAZOLE]	100	1.25	0.042	25
C[Si](C)(C)C[C@](O)(Cn1cncn1)c1ccc(F)cc1	100	0.95	0.016	25
C[Si](C)(C)C[C@@](O)(Cn1cncn1)c1ccc(F)cc1	>100	33.5	0.54	>100
